Experimental data reported in ChEMBL document CHEMBL2203235, “Optimization of a natural product-based class of γ-secretase modulators” (J Med Chem, 2012).

Experiments:
[1] = tested on: Liver microsomes; test: (§1) Metabolic stability in human liver microsomes assessed as compound remaining at 1 uM at 60 mins by LC/MS/MS analysis in absence of NADPH; assay type: ADME, Microsome; conditions: microsomes, 1 h, 1 µM
In short: (§2)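 Human liver microsomes were run without NADPH as a qualitative read of susceptibility to enzymatic hydrolysis. The read-out was percent parent remaining at 60 min.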

[2] = Modulation of gamma secretase in CHO-2B7 cells assessed as reduction in amyloid beta 40 level after 5 hrs by MSD ELISA; assay type: cell-based; conditions: Cricetulus griseus, CHO-2B7, 5 h
[3] = Modulation of gamma secretase in CHO-2B7 cells assessed as reduction in amyloid beta 42 level after 5 hrs by MSD ELISA; assay type: cell-based; conditions: Cricetulus griseus, CHO-2B7, 5 h
[4] = Drug uptake in CD1 mouse brain at 1 mg/kg, iv at 2 hrs; assay type: ADME, organism-based; design: dose 1 mg/kg, route intravenous; conditions: read-out: Drug uptake
In short: (§3)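 Screen of CNS penetration: CD-1 mice were dosed IV and plasma and brain concentrations were measured. Brain-to-plasma ratio was calculated, mostly at 6 h post dose, with one compound sampled at 2 h.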

[5] = tested on: Liver microsomes; test: Metabolic stability in human liver microsomes at 1 uM after 60 mins by LC/MS/MS analysis; conditions: 1 h
[6] = Ratio of drug uptake in brain to plasma in CD1 mouse at 1 mg/kg, iv at 2 hrs; assay type: ADME, organism-based; design: dose 1 mg/kg, route intravenous; conditions: brain and plasma, read-out: BPR; in short: as §3
[7] = Plasma concentration in CD1 mouse at 1 mg/kg, iv at 2 hrs; assay type: ADME, organism-based; design: dose 1 mg/kg, route intravenous; in short: as §3
[8] = as §1; assay type: ADME, Microsome; conditions: liver microsomes, read-out: Stability; in short: as §2
[9] = Ratio of drug uptake in brain to plasma in rat at 10 mg/kg, po at 6 hrs; assay type: ADME, organism-based; design: dose 10 mg/kg, route oral; conditions: brain and plasma, read-out: BPR
[10] = Clearance in rat at 3 mg/kg, iv; assay type: ADME, organism-based; design: dose 3 mg/kg, route intravenous; conditions: in vivo
[11] = Volume of distribution in rat at 3 mg/kg, iv; assay type: ADME, organism-based; design: dose 3 mg/kg, route intravenous; conditions: in vivo
[12] = Half life in rat at 3 mg/kg, iv; assay type: ADME, organism-based; design: dose 3 mg/kg, route intravenous; conditions: in vivo
[13] = Cmax in rat at 10 mg/kg, po; assay type: ADME, organism-based; design: dose 10 mg/kg, route oral; conditions: in vivo
[14] = Oral bioavailability in rat at 10 mg/kg; assay type: ADME, organism-based; conditions: in vivo

Stability [1] | IC50 [2] | concentration at 2 h [4] | Stability [5] | Kp at 2 h [6] | concentration at 2 h [7] | SMILES | IC50 [3] | remaining at 1 h, 1 µM [8] | Kp at 6 h [9] | clearance [10] | Vd [11] | half-life [12] | Cmax [13] | bioavailability [14]
123% | 7.9 µM | 30 nM | Stable | 0.09 | 326 nM | CC(C)[C@@H](OC(=O)N1CCC1)[C@H]1C[C@@H](C)[C@H]2[C@H](O1)[C@H](O)[C@@]1(C)[C@@H]3CC[C@H]4C(C)(C)[C@@H](O[C@H]5CNCCO5)CC[C@@]45C[C@@]35CC[C@]21C | 0.26 µM | – | – | – | – | – | – | –
– | – | – | – | – | – | C[C@@H]1C[C@H]([C@H](O)C(C)(C)O)O[C@H]2[C@H]1[C@@]1(C)CC[C@@]34C[C@@]35CC[C@H](O[C@H]3CN([C@H]6CCNC6=O)CCO3)C(C)(C)[C@@H]5CC[C@H]4[C@]1(C)[C@H]2O | ≥ 20 µM | 85% | 0.09 | 9.67 mL/min/kg | 3.1 L/kg | 5 h | 2200 nM | > 100%
